The target of series [1] is T1, Fatty-acid amide hydrolase 1 (Mus musculus, UniProt O08914).
T1 sequence (O08914 whole entry): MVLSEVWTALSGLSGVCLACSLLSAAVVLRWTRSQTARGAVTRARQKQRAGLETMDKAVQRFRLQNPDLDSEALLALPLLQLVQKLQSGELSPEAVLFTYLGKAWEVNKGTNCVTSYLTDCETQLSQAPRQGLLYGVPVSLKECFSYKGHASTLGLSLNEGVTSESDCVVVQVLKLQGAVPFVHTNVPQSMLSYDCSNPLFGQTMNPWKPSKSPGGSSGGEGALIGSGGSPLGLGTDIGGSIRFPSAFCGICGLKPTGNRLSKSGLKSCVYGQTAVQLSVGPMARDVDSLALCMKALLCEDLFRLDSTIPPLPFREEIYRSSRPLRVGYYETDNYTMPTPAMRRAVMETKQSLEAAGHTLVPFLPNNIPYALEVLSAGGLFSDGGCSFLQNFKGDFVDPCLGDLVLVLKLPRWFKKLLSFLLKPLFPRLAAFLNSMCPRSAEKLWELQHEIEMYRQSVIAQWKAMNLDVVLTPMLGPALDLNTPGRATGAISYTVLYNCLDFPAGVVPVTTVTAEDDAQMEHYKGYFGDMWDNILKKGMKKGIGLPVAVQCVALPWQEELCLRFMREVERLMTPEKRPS
Briefly: Inhibition of FAAH in mouse brain membrane. It counts as cell membranes. In short, it runs like this:
(§1)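 Mouse brain membrane fraction (Dounce homogenized in PBS pH 7.5, 1,400 × g debris spin, 64,000 × g 45 min pellet, resuspended) at 1 mg/ml in PBS. Inhibitor preincubated 30 min at 37°C, then FP-rhodamine 1 μM final for 30 min at 25°C. SDS-PAGE with in-gel fluorescence scanning. IC50 from fitted integrated band intensities, mean of at least triplicates.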

The target in a further series is T2, Monoglyceride lipase (Mus musculus, UniProt O35678).
T2 sequence (O35678 whole entry): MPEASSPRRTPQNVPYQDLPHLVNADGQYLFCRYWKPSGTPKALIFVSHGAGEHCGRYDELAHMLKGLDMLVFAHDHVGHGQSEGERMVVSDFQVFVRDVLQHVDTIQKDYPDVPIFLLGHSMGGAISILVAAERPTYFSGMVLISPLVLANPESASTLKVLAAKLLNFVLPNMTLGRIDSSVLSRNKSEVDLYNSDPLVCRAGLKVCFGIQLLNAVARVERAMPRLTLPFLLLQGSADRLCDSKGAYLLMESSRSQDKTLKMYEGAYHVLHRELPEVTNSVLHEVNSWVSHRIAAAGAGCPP
Briefly: Inhibition of MAGL in mouse brain membrane. It counts as cell membranes. A digest of the protocol:
as §1

Series [2] concerns the target T3, Monoacylglycerol lipase ABHD6 (Mus musculus, UniProt Q8R2Y0).
T3 sequence (Q8R2Y0 whole entry): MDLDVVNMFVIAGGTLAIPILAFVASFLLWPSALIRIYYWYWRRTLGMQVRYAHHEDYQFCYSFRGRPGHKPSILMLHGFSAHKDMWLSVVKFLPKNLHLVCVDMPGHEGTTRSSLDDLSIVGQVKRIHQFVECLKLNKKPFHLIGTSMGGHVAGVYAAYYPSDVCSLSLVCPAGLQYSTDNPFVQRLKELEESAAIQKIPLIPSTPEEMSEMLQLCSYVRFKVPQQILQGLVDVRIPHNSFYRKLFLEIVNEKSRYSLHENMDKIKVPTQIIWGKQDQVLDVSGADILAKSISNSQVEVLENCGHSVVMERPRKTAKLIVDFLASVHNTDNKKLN
The series is described as follows: Inhibition of ABHD6 in mouse brain membrane. It counts as cell membranes. A digest of the protocol:
as §1

The target in series [3] is T4, Patatin-like phospholipase domain-containing protein 6 (Mus musculus, UniProt Q3TRM4).
T4 sequence (Q3TRM4 whole entry): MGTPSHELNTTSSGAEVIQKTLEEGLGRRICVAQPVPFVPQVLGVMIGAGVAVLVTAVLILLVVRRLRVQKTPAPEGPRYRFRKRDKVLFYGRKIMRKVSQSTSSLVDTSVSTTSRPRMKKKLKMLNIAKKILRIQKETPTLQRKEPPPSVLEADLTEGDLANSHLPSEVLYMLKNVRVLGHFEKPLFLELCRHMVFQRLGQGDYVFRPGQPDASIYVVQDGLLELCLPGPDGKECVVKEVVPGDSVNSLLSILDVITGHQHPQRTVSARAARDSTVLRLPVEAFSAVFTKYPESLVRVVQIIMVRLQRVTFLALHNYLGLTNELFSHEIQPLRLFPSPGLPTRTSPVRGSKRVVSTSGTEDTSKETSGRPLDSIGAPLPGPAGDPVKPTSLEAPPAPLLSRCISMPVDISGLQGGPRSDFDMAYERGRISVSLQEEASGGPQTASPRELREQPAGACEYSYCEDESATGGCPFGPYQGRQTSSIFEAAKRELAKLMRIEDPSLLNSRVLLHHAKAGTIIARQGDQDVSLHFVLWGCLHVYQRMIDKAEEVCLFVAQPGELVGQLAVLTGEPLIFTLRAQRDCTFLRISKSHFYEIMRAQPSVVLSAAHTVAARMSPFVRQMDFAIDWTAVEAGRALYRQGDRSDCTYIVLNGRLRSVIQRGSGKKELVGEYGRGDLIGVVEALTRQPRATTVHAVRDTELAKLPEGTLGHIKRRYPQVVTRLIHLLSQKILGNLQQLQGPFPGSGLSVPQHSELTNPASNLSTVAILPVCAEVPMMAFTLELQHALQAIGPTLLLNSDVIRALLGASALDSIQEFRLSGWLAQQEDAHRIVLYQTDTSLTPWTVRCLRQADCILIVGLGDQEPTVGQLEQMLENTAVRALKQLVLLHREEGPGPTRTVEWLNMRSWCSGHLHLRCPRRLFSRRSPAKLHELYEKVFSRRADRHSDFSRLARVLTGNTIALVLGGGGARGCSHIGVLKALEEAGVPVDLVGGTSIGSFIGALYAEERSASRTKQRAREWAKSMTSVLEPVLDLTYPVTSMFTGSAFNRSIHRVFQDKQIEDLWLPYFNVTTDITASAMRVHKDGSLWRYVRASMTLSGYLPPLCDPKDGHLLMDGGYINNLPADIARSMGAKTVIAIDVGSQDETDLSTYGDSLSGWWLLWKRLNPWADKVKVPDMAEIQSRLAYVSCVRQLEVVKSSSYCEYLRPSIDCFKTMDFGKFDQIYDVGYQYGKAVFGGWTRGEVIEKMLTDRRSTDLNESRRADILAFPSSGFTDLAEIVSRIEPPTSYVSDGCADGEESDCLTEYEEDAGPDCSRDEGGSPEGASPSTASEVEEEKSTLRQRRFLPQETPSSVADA
The series is described as follows: Inhibition of NTE in mouse brain membrane. It counts as cell membranes. A digest of the protocol: as §1

In series [4] the target is T5, Patatin-like phospholipase domain-containing protein 6 (Mus musculus) (UniProt Q3TRM4).
T5 sequence (whole entry): T4 sequence (Q3TRM4 whole entry)
Briefly: Inhibition of NTE in mouse brain membrane at 100 uM. It counts as cell membranes. In short, it runs like this:
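Competitive ABPP on mouse brain membrane proteome at 1 mg/ml in PBS. Inhibitor at 100 μM for 30 min at 37°C, then FP-rhodamine 1 μM final for 30 min at 25°C. SDS-PAGE and in-gel fluorescence scanning. Percent loss of NTE band labeling.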

The species entered for series [5] is Mus musculus. Briefly: Selectivity ratio of IC50 for mouse FAAH to IC50 for mouse MAGL. A digest of the protocol: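 Competitive ABPP on mouse brain membrane proteome (Dounce-homogenized in PBS pH 7.5, 64,000 × g pellet, resuspended), diluted to 1 mg/ml in PBS. Inhibitor preincubated 30 min at 37°C, then FP-rhodamine 1 μM final for 30 min at 25°C. SDS-PAGE and in-gel fluorescence scanning. IC50s for FAAH and MAGL come from integrated band intensities, means of ≥3 runs; the ratio is taken from these.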

The test system of series [6] is Mus musculus. The series is described as follows: In vivo inhibition of FAAH in mouse at 20 mg/kg, ip. It counts as functional, organism-based. The arrangement: dose 20 mg/kg.
Series [7] deals with Mus musculus. The series is described as follows: In vivo inhibition of FAAH in mouse at 100 mg/kg, po. It counts as functional, organism-based. The arrangement: dose 100 mg/kg.
Series [8] has as its system Mus musculus. Briefly: In vivo inhibition of MAGL in mouse at 20 mg/kg, ip. It counts as functional, organism-based. The arrangement: dose 20 mg/kg.
The subject of series [9] is Mus musculus. Briefly: In vivo inhibition of MAGL in mouse at 100 mg/kg, po. It counts as functional, organism-based. Set-up: dose 100 mg/kg.
In series [10] the test system is Mus musculus. Briefly: Toxicity in mouse assessed as death at 20 mg/kg, ip for 6 days. It counts as organism-based. The arrangement: dose 20 mg/kg, route intraperitoneal. The note with it: in vivo, 144 h.

The text below walks through data of ChEMBL document CHEMBL1156908, “Characterization of tunable piperidine and piperazine carbamates as inhibitors of endocannabinoid hydrolases” (J Med Chem, 2010).

As a reminder, the IC50 is the concentration that gives 50% inhibition. What is called inhibition is the drop in the measured response relative to a control, in per cent. Lower therefore signals a response near the control.

Activity calls are given as the source filed them. The rule behind the calls is not given here.

As to `O=C(Oc1ccc([N+](=O)[O-])cc1)N1CCN(Cc2ccc(-c3ccccc3OC(F)(F)F)o2)CC1`, the IC50 in series [1] was found to be 5 nM; against Monoglyceride lipase, 70 nM; in [2], 180 nM; in series [3] it was 570 nM. The compound further had an inhibition in [4] of 81%.
As for `Cc1ccc(Oc2cccc(CN3CCN(C(=O)Oc4ccc([N+](=O)[O-])cc4)CC3)c2)cc1`, the IC50 turned out to be 40 nM in [1], 500 nM at Monoglyceride lipase, 1130 nM in [2] and 3000 nM in series [3]. For the same compound, the inhibition in series [4] amounted to 70%.
`COc1ccc(Oc2cccc(CN3CCN(C(=O)Oc4ccc([N+](=O)[O-])cc4)CC3)c2)cc1`: the IC50 in series [1] was 90 nM; against Monoglyceride lipase it was 130 nM; in [2], 460 nM; in series [3], 2900 nM. Besides, the inhibition in series [4] came to 60%.
For `O=C(Oc1ccc([N+](=O)[O-])cc1)N1CCN(Cc2cccc(Oc3cccc(C(F)(F)F)c3)c2)CC1`, the concentration for half-maximal inhibition (IC50) was 5 nM in [1], 300 nM against Monoglyceride lipase, 320 nM in [2] and 14400 nM in [3]. Also, in series [4], the inhibition is 57%.
Turning to `O=C(Oc1ccc([N+](=O)[O-])cc1)N1CCN(Cc2cccc(Oc3ccccn3)c2)CC1`, the 50% inhibitory concentration (IC50) in series [1] is 40 nM; at Monoglyceride lipase, 50 nM; in series [2] it was 60 nM; in series [3] it was 1270 nM. For the same compound, the inhibition in [4] amounted to 73%.
In the same order, the values of `O=C(Oc1ccc([N+](=O)[O-])cc1)N1CCN(Cc2cc(Br)ccc2O)CC1` are 720 nM, 90 nM, 130 nM, 3240 nM and 73%.
`O=C(Oc1ccc([N+](=O)[O-])cc1)N1CCN(Cc2cccc(Oc3cc(Cl)cc(Cl)c3)c2)CC1`: the IC50 (in series [1]; against Monoglyceride lipase; in [2]; in series [3]) was over 100000 nM each time. This compound also yielded an inhibition in [4] of 0%.
With `O=C(Oc1ccc([N+](=O)[O-])cc1)N1CCC(C(O)(c2ccc(Cl)cc2)c2ccc(Cl)cc2)CC1`, the values for the IC50 (in [1]; against Monoglyceride lipase; in series [2]) were 3360 nM, 1100 nM and 180 nM, respectively. Besides, the Ratio IC50 in the series listed under Mus musculus [5] came to 3.
Consider `O=C(Oc1ccc([N+](=O)[O-])cc1)N1CCN(Cc2cccc(Oc3ccccc3)c2)CC1`, for which the results for the half-maximal inhibitory concentration (IC50) in [1], in series [2] and in series [3] were 13 nM, 50 nM and over 50000 nM, respectively. This compound also showed an inhibition in [4] of 50%. Besides, the outcome in the series with Mus musculus [6], in the series with Mus musculus [7], in the series with Mus musculus [8] and in the series on Mus musculus [9] was inactive. For the same compound, the Activity result with Mus musculus [10] is given as “Non-toxic”.
In the case of `O=C(Oc1ccc([N+](=O)[O-])cc1)N1CCC(C(O)(c2ccc3ccccc3c2)c2ccc3ccccc3c2)CC1`, the values for the IC50 (in series [1]; at Monoglyceride lipase; in series [2]) were 4690 nM, 810 nM and 3430 nM, respectively. For the same compound, the Ratio IC50 in the series listed under Mus musculus [5] came out at 6.
For the compound `O=C(Oc1ccc([N+](=O)[O-])cc1)N1CCC2(CC1)OC2(c1ccccc1)c1ccccc1`, the IC50 is 5850 nM in series [1], 200 nM at Monoglyceride lipase and 380 nM in [2]. Besides, the Ratio IC50 in the series listed under Mus musculus [5] stood at 29.
